Published values gathered from unrelated publications.
Compare with care: the assays were run in different laboratories.
CASP1: Caspase-1 (CASP1, Homo sapiens, UniProt P29466)
PPARA: Peroxisome proliferator-activated receptor alpha (PPARA, Homo sapiens, UniProt Q07869)
ADRA1B: Alpha-1B adrenergic receptor (ADRA1B, Homo sapiens, UniProt P35368)

Structure (SMILES)	target	assay	Ki
CSC[C@H]1CN(Cc2c[nH]c3c(N)ncnc23)C[C@@H]1O	5'-methylthioadenosine/S-adenosylhomocysteine nucleosidase (Staphylococcus aureus, UniProt Q5HFG2)	enzyme activity, inhibitor	7.8 nM
O=c1c(O)c(-c2ccc(O)c(O)c2)oc2cc(O)cc(O)c12	CASP1	enzyme activity, inhibitor, fluorescence	> 300000 nM
NCCCCC(c1ccccc1)(c1ccccc1)c1ccccc1	Kinesin-like protein KIF11 (KIF11, Homo sapiens, UniProt P52732)	ATPase activity, inhibitor	1670 nM
O=C(Nc1ccc(Oc2ncccn2)cc1C(=O)O)c1ccc(Cl)cc1Cl	PPARA	ligand displacement, TR-FRET	4420 nM
CC(=O)N[C@@H](CCCNC(=N)N)C(=O)NCCOCCOCC(=O)N[C@H](CC(=O)O)C(=O)N1CCC[C@H]1B(O)O	Prolyl endopeptidase (PREP, Homo sapiens, UniProt P48147)	enzyme activity, inhibitor, fluorescence	23.9 nM
O=c1c(O)c(-c2cc(O)c(O)c(O)c2)oc2cc(O)cc(O)c12	CASP1	enzyme activity, inhibitor, fluorescence	14300 nM
O=C(O)c1c(Sc2ccccc2)c2cc(Cl)ccc2n1Cc1ccc(Cl)cc1	PPARA	ligand displacement, TR-FRET	19700 nM
CCCCN1CCC(COC(=O)c2ccc(N)c(OCF)c2)CC1	ADRA1B	cell-free assay, radioligand	> 10000 nM
CS(=O)(=O)Nc1ccc[nH]c1=S	Insulin-degrading enzyme (IDE, Homo sapiens, UniProt P14735)	cell-free assay, inhibitor	> 200000 nM
O=C1c2ccccc2CCN1CCCCN1CCN(c2ccccn2)CC1	ADRA1B	ligand displacement, radioligand	1380 nM
CC(=O)N[C@@H](CC(C)C)C(=O)N[C@@H](CC(C)C)C(=O)N[C@@H](CCCN=C(N)N)C(=O)N[C@H](C(=O)N[C@@H](CCCCN)C(=O)N[C@@H](CCCN=C(N)N)C(N)=O)C(C)C	Proprotein convertase subtilisin/kexin type 7 (Homo sapiens, UniProt Q16549)	enzyme activity, inhibitor	2700 nM
COc1ccccc1N1CCN(CCCCN2CCc3ccccc3C2=O)CC1	ADRA1B	ligand displacement, radioligand	76.6 nM
CCCC[C@H](NC(=O)C1CN(C)C1)c1ncc(-c2cc3ccccc3nc2OC)[nH]1	Histone deacetylase 3 (HDAC3, Homo sapiens, UniProt O15379)	enzyme activity, inhibitor	273 nM
